{"data": "Assay results of several laboratories", "target": "Atypical kinase COQ8A, mitochondrial (COQ8A, Homo sapiens, UniProt Q8NI60)"}
{"SMILES": "Cc1cnc(Nc2ccc(C(=O)N3CCC(N4CCCC4)CC3)cc2)nc1-c1cc2ccccc2s1", "read-out": "binding", "technique": "competition with immobilised ligand", "tested at": "1 µM", "remaining binding [%]": 85}
{"SMILES": "CN(C)c1nccc(-c2cnc3ncccn23)n1", "read-out": "binding", "tested at": "1 µM", "remaining binding [%]": 100}
{"SMILES": "C=CC(=O)N1CCC(C(=O)NCC(=O)N2CCN(c3nc(-c4cnc(N)nc4C(F)F)nc(N4CCOCC4)n3)CC2)CC1", "read-out": "binding", "technique": "competition with immobilised ligand", "tested at": "1 µM", "remaining binding [%]": 78}
{"SMILES": "O=C(NCC1CCOCC1)c1n[nH]cc1NC(=O)c1c(F)cccc1F", "read-out": "binding", "technique": "competition with immobilised ligand", "tested at": "1 µM", "remaining binding [%]": 86}
{"SMILES": "CS(=O)(=O)c1cc(C2(NC(=O)c3cncc4c3cnn4-c3ccc(F)cc3)CC2)ccn1", "read-out": "cell-free assay", "technique": "competition with immobilised ligand", "tested at": "1 µM", "remaining binding [%]": 100}
{"SMILES": "CN(CCCC(F)(F)F)c1nccc(-c2cnn3ncccc23)n1", "read-out": "binding", "tested at": "1 µM", "remaining binding [%]": 99}
{"SMILES": "O=C(c1ccc(Nc2ncc(Cl)c(-c3ccc(Cl)s3)n2)cc1)N1CCC(N2CCCC2)CC1", "read-out": "binding", "technique": "competition with immobilised ligand", "tested at": "1 µM", "remaining binding [%]": 100}
{"SMILES": "NS(=O)(=O)c1cc(NC(=O)C2(c3ccccc3Cl)CC2)ccc1Oc1cccc(Cl)c1", "read-out": "cell-free assay", "technique": "competition with immobilised ligand", "tested at": "1 µM", "remaining binding [%]": 100}
{"SMILES": "N[C@@H]1CCN(c2nccc(-c3cnn4ncccc34)n2)C1", "read-out": "binding", "tested at": "1 µM", "remaining binding [%]": 100}
{"SMILES": "COc1cnc(Nc2cccc(S(N)(=O)=O)c2)nc1N1CCN(c2ccccc2)CC1", "read-out": "binding", "technique": "competition with immobilised ligand", "tested at": "1 µM", "remaining binding [%]": 100}
{"SMILES": "C[C@H](c1ccnc(Nc2nc3ccc(-c4cc(N(C)C)ncn4)cc3[nH]2)c1)N1CCN(C(=O)CC(F)(F)F)CC1", "read-out": "cell-free assay", "technique": "competition with immobilised ligand", "tested at": "0.1 µM", "remaining binding [%]": 100}
{"SMILES": "CC1CCCN1c1nccc(-c2cnn3ncccc23)n1 (stereo not drawn)", "read-out": "binding", "tested at": "1 µM", "remaining binding [%]": 100}
{"SMILES": "O=C(c1ccc(Nc2nccc(-c3cc4ccccc4s3)n2)cc1)N1CCC(N2CCCC2)CC1", "read-out": "binding", "technique": "competition with immobilised ligand", "tested at": "1 µM", "remaining binding [%]": 88}
{"SMILES": "CC(C)(C)c1ccc(-c2nc(CBr)nn2-c2cccc(O)c2)cc1", "read-out": "cell-free assay", "technique": "competition with immobilised ligand", "tested at": "10 µM", "remaining binding [%]": 86}
{"SMILES": "CNCc1ccccc1-c1csc([C@H](C)Nc2nc(C)nc3cc(OC)c(OC)cc23)c1", "read-out": "cell-free assay", "technique": "competition with immobilised ligand", "tested at": "1 µM", "remaining binding [%]": 91}
{"SMILES": "N#Cc1ccccc1CSc1nnc2c(n1)[nH]c1ccccc12", "read-out": "binding", "technique": "competition with immobilised ligand", "tested at": "10 µM", "remaining binding [%]": 95}
{"SMILES": "CNC(=O)[C@@H]1CC[C@@H](n2c(-c3ccc4cnccc4c3)nc3ccc(C(=O)NCc4cccc(C(N)=O)c4)cc32)C1", "read-out": "binding", "technique": "competition with immobilised ligand", "tested at": "1 µM", "remaining binding [%]": 100}
{"SMILES": "F[C@@H]1CCN(c2nccc(-c3cnn4ncccc34)n2)C1", "read-out": "binding", "tested at": "1 µM", "remaining binding [%]": 100}
{"SMILES": "CCC(=O)N[C@@H]1CC[C@H](C(=O)N(C)c2ccc(-c3nc4ccccc4o3)cc2)C1", "read-out": "cell-free assay", "technique": "competition with immobilised ligand", "tested at": "1 µM", "remaining binding [%]": 99}
{"SMILES": "C[C@@H]1CN(c2ccc3ncc(-c4ccc5[nH]nc(C6CC6)c5c4)n3n2)C[C@H](C)O1", "read-out": "binding", "technique": "competition with immobilised ligand", "tested at": "50 nM", "remaining binding [%]": 94}
{"SMILES": "Cc1nc(Cc2cccc(C(F)(F)F)c2)sc1-c1ccc(C(N)=O)nc1", "read-out": "cell-free assay", "technique": "competition with immobilised ligand", "tested at": "1 µM", "remaining binding [%]": 62}
{"SMILES": "C[C@H]1CCN(c2nccc(-c3cnn4ncccc34)n2)C1", "read-out": "binding", "tested at": "1 µM", "remaining binding [%]": 100}
{"SMILES": "O=c1nc(-c2ccccn2)sc2ccccc12", "read-out": "cell-free assay", "technique": "competition with immobilised ligand", "tested at": "1 µM", "remaining binding [%]": 88}
{"SMILES": "COc1ncc2cc3ccccc3nc2c1C#N", "read-out": "cell-free assay", "technique": "competition with immobilised ligand", "tested at": "5 µM", "remaining binding [%]": 96}
